Source: ChEMBL document CHEMBL4177702, “Design and synthesis of aminoester heterodimers containing flavone or chromone moieties as modulators of P-glycoprotein-based multidrug resistance (MDR)” (Bioorg Med Chem, 2018)
The source made the active and inactive calls. No cut-off for these calls is given here.

Assays:
Type in all cases: cell-based
[1] = (§1) Inhibition of P-gp in human K562/Dox cells assessed as increase in nuclear accumulation of pirarubicin by spectrofluorometric assay; settings: read-out: I50
Homo sapiens [2] = species on record: Homo sapiens; experiment: Inhibition of P-gp in human K562/Dox cells assessed as nuclear accumulation of pirarubicin at 10^-5 M by spectrofluorometric assay relative to control
K562 = experiment: Cytotoxicity against human K562 cells assessed as reduction in cell viability at 1 to 3 uM after 72 hrs by MTT assay; settings: k562, 72 h
Method in brief: (§2)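 Exponentially growing cells (3×10^5 cells/mL) seeded at 10^4 cells/well and exposed to compound at 1.0 and 3.0 μM (diluted from 10^-2 M DMSO stocks in complete medium) for 72 h at 37 °C, 5% CO2. MTT added for 3 h, formazan dissolved in acidified isopropanol, absorbance at 570 nm. Toxicity expressed as proliferation relative to untreated control (100%).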

[3] = Cytotoxicity against human K562/Dox cells assessed as reduction in cell viability at 1 to 3 uM after 72 hrs by MTT assay; method in brief: as §2
Homo sapiens [4] = species on record: Homo sapiens; experiment: as §1

| SMILES | IC50 [1] [nM] | Efficacy (Homo sapiens [2]) [%] | further results |
| --- | --- | --- | --- |
| COc1cc(/C=C/C(=O)OCCCCCN(C)CCCCCOC(=O)c2cc(=O)c3c(OC)cccc3o2)cc(OC)c1OC | 3500 |  |  |
| COc1cc(OC)c2c(=O)cc(C(=O)OCCCN(C)CCCOC(=O)/C=C/c3cc(OC)c(OC)c(OC)c3)oc2c1 |  | 4 to 30 |  |
| COc1cc(OC)c2c(=O)cc(C(=O)OCCCCCN(C)CCCCCOC(=O)/C=C/c3cc(OC)c(OC)c(OC)c3)oc2c1 | 1320 |  |  |
| COc1cc(/C=C/C(=O)OCCCCCN(CCCCCOC(=O)COc2ccc(-c3cc(=O)c4ccccc4o3)cc2)Cc2ccccc2)cc(OC)c1OC | 430 |  |  |
| COc1cc(/C=C/C(=O)OCCOCCN(C)CCOCCOC(=O)COc2ccc(-c3cc(=O)c4ccccc4o3)cc2)cc(OC)c1OC | 1230 |  | Activity (K562): Non-Toxic; Activity [3]: Non-Toxic |
| COc1cc(/C=C/C(=O)OCCCN(C)CCCOC(=O)c2cc(=O)c3c(O)cccc3o2)cc(OC)c1OC |  | 4 to 30 |  |
| COc1cc(/C=C/C(=O)OCCCN(C)CCCOC(=O)c2cc(=O)c3c(OC)cccc3o2)cc(OC)c1OC |  | 4 to 30 |  |
| COc1cc(/C=C/C(=O)OCCCN(C)CCCOC(=O)COc2ccc(-c3cc(=O)c4c(O)cc(O)cc4o3)cc2)cc(OC)c1OC |  | 4 to 30 |  |
| COc1cc(/C=C/C(=O)OCCOCCNCCOCCOC(=O)COc2ccc(-c3cc(=O)c4ccccc4o3)cc2)cc(OC)c1OC |  |  | Activity (K562): Non-Toxic; Activity [3]: Non-Toxic |
| COc1cc(/C=C/C(=O)OCCCCCN(C)CCCCCOC(=O)c2cc(=O)c3c(O)cc(O)cc3o2)cc(OC)c1OC | 2430 |  |  |
| COc1cc(/C=C/C(=O)OCCCCCN(C)CCCCCOC(=O)COc2ccc(-c3cc(=O)c4c(O)cc(O)cc4o3)cc2)cc(OC)c1OC | 960 |  |  |
| COc1cc(/C=C/C(=O)OCCCCCN(C)CCCCCOC(=O)COc2ccc(-c3cc(=O)c4ccccc4o3)cc2)cc(OC)c1OC | 340 |  | Activity (K562): Non-Toxic; Activity [3]: Non-Toxic |
| COc1cc(/C=C/C(=O)OCCCN(C)CCCOC(=O)c2cc(=O)c3c(O)cc(O)cc3o2)cc(OC)c1OC |  | 4 to 30 | Activity (K562): Non-Toxic; Activity [3]: Non-Toxic |
| COc1cc(/C=C/C(=O)OCCCCCNCCCCCOC(=O)COc2ccc(-c3cc(=O)c4ccccc4o3)cc2)cc(OC)c1OC | 1320 |  |  |
| COc1cc(/C=C/C(=O)OCCOCCN(C)CCOCCOC(=O)c2cc(=O)c3c(O)cc(O)cc3o2)cc(OC)c1OC |  |  | I50 (Homo sapiens [4]): inactive |
| COc1cc(/C=C/C(=O)OCCCCCN(C)CCCCCOC(=O)c2cc(=O)c3c(O)cccc3o2)cc(OC)c1OC | 350 |  |  |
